The results in this text go back to ChEMBL document CHEMBL1148546, “3-Arylpiperazinylethyl-1H-pyrrolo[2,3-d]pyrimidine-2,4(3H,7H)-dione derivatives as novel, high-affinity and selective alpha(1)-adrenoceptor ligands” (Bioorg Med Chem Lett, 2006).

As a reminder, the Ki is the equilibrium dissociation constant of an inhibitor or competing ligand from its target. Higher therefore signals a looser hold on the target.

D(1A) dopamine receptor, sequence (P21728 whole entry): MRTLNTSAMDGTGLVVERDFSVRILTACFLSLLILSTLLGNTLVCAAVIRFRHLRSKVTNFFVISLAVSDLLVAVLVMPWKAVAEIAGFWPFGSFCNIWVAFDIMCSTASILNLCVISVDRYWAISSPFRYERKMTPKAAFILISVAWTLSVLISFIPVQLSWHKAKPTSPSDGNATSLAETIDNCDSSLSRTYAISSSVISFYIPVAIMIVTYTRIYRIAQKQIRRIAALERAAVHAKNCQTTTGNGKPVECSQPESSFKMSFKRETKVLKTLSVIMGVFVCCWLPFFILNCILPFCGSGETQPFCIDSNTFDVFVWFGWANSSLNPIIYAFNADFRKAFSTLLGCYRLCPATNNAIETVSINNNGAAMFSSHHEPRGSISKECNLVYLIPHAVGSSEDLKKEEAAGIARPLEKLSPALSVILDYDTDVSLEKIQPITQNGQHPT

The species named for the first assay is Homo sapiens. As to the kind of experiment: Selectivity for dopamine D1 over adrenergic alpha-1 receptor. In short, it runs like this: (§1)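 Selectivity is the ratio of Ki at 5-HT1A, D1 or D2 to Ki at α1. Ki values are means (±SD) of three separate experiments.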
As to `O=c1[nH]c2[nH]c(-c3ccccc3Cl)cc2c(=O)n1CCN1CCN(c2ccccc2Cl)CC1`, the Ratio Ki amounted to 90.

In the case of `Cc1ccccc1-c1cc2c(=O)n(CCN3CCN(c4ccccc4Cl)CC3)c(=O)[nH]c2[nH]1`, the Ratio Ki is 371.

Turning to `O=c1[nH]c2[nH]c(-c3ccccc3)cc2c(=O)n1CCN1CCN(c2ccccc2Cl)CC1`, the Ratio Ki was determined as 110.

For the molecule `COc1ccccc1-c1cc2c(=O)n(CCN3CCN(c4ccccc4Cl)CC3)c(=O)[nH]c2[nH]1`, the Ratio Ki was over 2500.

The next assay deals with D(2) dopamine receptor (Homo sapiens, UniProt P14416). In words: Binding affinity to dopamine D2 receptor.
D(2) dopamine receptor, sequence (P14416 whole entry): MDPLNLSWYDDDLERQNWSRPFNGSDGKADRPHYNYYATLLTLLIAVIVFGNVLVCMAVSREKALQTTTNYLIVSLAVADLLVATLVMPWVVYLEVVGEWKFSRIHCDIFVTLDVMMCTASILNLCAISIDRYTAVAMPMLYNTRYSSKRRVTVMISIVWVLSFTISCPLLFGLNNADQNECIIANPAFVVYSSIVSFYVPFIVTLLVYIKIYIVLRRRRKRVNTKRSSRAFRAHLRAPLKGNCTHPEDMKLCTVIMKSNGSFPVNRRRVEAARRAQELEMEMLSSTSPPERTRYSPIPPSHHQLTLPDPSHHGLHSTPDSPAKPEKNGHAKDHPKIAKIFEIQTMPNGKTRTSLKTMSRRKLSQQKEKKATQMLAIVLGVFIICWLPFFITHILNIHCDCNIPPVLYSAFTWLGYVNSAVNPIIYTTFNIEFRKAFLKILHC
In turn, `O=c1[nH]c2[nH]c(-c3ccccc3Cl)cc2c(=O)n1CCN1CCN(c2ccccc2Cl)CC1` yielded a Ki of 356 nM. This lies in the sub-micromolar range.

Molecule `Cc1ccccc1-c1cc2c(=O)n(CCN3CCN(c4ccccc4Cl)CC3)c(=O)[nH]c2[nH]1` had a Ki of 627 nM. This Ki is about 1.8-fold higher than that of the molecule before.

Regarding `O=c1[nH]c2[nH]c(-c3ccccc3)cc2c(=O)n1CCN1CCN(c2ccccc2Cl)CC1`, the Ki stood at 137 nM.

`COc1ccccc1-c1cc2c(=O)n(CCN3CCN(c4ccccc4Cl)CC3)c(=O)[nH]c2[nH]1` gave a Ki of 363 nM.

The next assay is filed under the species Homo sapiens. In words: Selectivity for 5HT1A over adrenergic alpha-1 receptor. The method, boiled down:
as §1
Regarding `COc1ccc(-c2cc3c(=O)n(CCN4CCN(c5ccccc5OC)CC4)c(=O)[nH]c3[nH]2)cc1`, the Ratio Ki came to 21.

For `COc1ccccc1N1CCN(CCn2c(=O)[nH]c3[nH]c(-c4ccc(C)cc4)cc3c2=O)CC1`, the Ratio Ki is 67.

On to `O=c1[nH]c2[nH]c(-c3ccccc3Cl)cc2c(=O)n1CCN1CCN(c2ccccc2Cl)CC1`, for which the Ratio Ki is 10.

For `COc1ccccc1N1CCN(CCn2c(=O)[nH]c3[nH]c(-c4ccccc4C)cc3c2=O)CC1`, the Ratio Ki turned out to be 248.

For the molecule `Cc1ccccc1-c1cc2c(=O)n(CCN3CCN(c4ccccc4Cl)CC3)c(=O)[nH]c2[nH]1`, the Ratio Ki stood at 518.

`O=c1[nH]c2[nH]c(-c3ccccc3)cc2c(=O)n1CCN1CCN(c2ccccc2Cl)CC1`: the Ratio Ki was found to be 327.

As to `COc1ccccc1N1CCN(CCn2c(=O)[nH]c3[nH]c(-c4ccc(Cl)cc4)cc3c2=O)CC1`, the Ratio Ki is 98.

As to `COc1ccccc1N1CCN(CCn2c(=O)[nH]c3[nH]c(-c4ccccc4)cc3c2=O)CC1`, the Ratio Ki was found to be 61.

For the molecule `COc1ccccc1N1CCN(CCn2c(=O)[nH]c3[nH]c(-c4ccccc4Cl)cc3c2=O)CC1`, the Ratio Ki is 8.8.

Turning to `COc1ccccc1-c1cc2c(=O)n(CCN3CCN(c4ccccc4OC)CC3)c(=O)[nH]c2[nH]1`, the Ratio Ki amounted to 97.

As for `COc1ccccc1-c1cc2c(=O)n(CCN3CCN(c4ccccc4Cl)CC3)c(=O)[nH]c2[nH]1`, the Ratio Ki was 310.

A further assay concerns the target D(1A) dopamine receptor (Homo sapiens, UniProt P21728). In words: Binding affinity to dopamine D1 receptor.
For `O=c1[nH]c2[nH]c(-c3ccccc3Cl)cc2c(=O)n1CCN1CCN(c2ccccc2Cl)CC1`, the affinity, expressed as Ki, was 567 nM.

On to `Cc1ccccc1-c1cc2c(=O)n(CCN3CCN(c4ccccc4Cl)CC3)c(=O)[nH]c2[nH]1`, for which the Ki turned out to be 1040 nM.

As for `O=c1[nH]c2[nH]c(-c3ccccc3)cc2c(=O)n1CCN1CCN(c2ccccc2Cl)CC1`, affinity was put at a Ki of 516 nM.

`COc1ccccc1-c1cc2c(=O)n(CCN3CCN(c4ccccc4Cl)CC3)c(=O)[nH]c2[nH]1`: the affinity, expressed as Ki, was 8550 nM.

Test system in another assay: not listed separately
As to the kind of experiment: Selectivity for dopamine D2 over adrenergic alpha-1 receptor. In short, it runs like this:
as §1
Take `O=c1[nH]c2[nH]c(-c3ccccc3Cl)cc2c(=O)n1CCN1CCN(c2ccccc2Cl)CC1`: the Ratio Ki came to 57.

With `Cc1ccccc1-c1cc2c(=O)n(CCN3CCN(c4ccccc4Cl)CC3)c(=O)[nH]c2[nH]1`, the Ratio Ki turned out to be 224.

Take `O=c1[nH]c2[nH]c(-c3ccccc3)cc2c(=O)n1CCN1CCN(c2ccccc2Cl)CC1`: the Ratio Ki is 29.

Consider `COc1ccccc1-c1cc2c(=O)n(CCN3CCN(c4ccccc4Cl)CC3)c(=O)[nH]c2[nH]1`, for which the Ratio Ki amounted to 109.

Another assay addresses T1, Adrenergic receptor alpha-1 (Homo sapiens, UniProt P35348+P25100+P35368).
T1 sequence (P35348 whole entry): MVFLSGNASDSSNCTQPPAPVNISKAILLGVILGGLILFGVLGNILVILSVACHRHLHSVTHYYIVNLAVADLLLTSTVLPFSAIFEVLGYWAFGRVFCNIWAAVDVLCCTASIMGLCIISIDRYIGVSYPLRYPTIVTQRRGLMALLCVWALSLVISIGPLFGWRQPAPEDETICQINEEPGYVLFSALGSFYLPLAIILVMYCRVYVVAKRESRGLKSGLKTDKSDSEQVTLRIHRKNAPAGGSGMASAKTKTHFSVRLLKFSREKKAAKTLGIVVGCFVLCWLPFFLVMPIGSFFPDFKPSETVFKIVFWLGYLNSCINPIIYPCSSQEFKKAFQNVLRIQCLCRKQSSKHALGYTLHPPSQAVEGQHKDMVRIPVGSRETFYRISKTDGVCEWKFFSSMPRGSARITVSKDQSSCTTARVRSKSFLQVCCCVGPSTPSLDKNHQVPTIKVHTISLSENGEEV
T1 sequence (P25100 whole entry): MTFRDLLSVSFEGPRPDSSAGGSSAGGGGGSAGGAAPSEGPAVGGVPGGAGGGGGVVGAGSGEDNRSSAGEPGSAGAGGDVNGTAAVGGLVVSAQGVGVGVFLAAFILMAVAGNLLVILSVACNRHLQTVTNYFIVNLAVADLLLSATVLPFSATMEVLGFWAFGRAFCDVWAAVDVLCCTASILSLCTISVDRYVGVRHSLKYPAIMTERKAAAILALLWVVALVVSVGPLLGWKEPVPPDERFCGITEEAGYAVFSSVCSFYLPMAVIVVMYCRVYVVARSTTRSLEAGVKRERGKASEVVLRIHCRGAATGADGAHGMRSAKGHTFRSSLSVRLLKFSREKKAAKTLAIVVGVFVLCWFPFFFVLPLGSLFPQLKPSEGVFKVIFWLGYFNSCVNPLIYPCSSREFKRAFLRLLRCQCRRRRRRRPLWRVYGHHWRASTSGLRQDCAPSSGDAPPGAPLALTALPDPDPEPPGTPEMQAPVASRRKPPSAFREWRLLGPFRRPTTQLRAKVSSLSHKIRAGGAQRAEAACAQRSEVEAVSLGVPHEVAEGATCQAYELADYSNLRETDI
T1 sequence (P35368 whole entry): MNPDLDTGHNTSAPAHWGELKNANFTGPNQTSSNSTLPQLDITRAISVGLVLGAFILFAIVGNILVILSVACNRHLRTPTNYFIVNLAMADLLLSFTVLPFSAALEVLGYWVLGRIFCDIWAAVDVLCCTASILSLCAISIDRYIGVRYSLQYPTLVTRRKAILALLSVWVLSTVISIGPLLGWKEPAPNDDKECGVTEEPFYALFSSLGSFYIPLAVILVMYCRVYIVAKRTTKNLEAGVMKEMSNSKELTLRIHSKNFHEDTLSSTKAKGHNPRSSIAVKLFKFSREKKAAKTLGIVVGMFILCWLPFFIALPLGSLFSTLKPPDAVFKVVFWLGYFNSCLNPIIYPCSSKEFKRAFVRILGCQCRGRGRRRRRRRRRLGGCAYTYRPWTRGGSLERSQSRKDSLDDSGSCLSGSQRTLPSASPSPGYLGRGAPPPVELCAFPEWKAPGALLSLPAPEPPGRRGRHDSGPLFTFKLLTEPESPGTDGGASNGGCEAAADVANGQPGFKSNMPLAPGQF
In words: Binding affinity to adrenergic alpha-1 receptor. Format: protein assay.
On to `COc1ccc(-c2cc3c(=O)n(CCN4CCN(c5ccccc5OC)CC4)c(=O)[nH]c3[nH]2)cc1`, for which the inhibition constant (Ki) worked out at 5.47 nM.

As for `COc1ccccc1N1CCN(CCn2c(=O)[nH]c3[nH]c(-c4ccc(C)cc4)cc3c2=O)CC1`, the Ki is listed as 4.97 nM. The Ki values of the last two molecules are within 1.5-fold of each other.

The molecule `O=c1[nH]c2[nH]c(-c3ccccc3Cl)cc2c(=O)n1CCN1CCN(c2ccccc2Cl)CC1` came in with a Ki of 6.28 nM. The Ki values of the last two molecules are within 1.5-fold of each other.

On to `COc1ccccc1N1CCN(CCn2c(=O)[nH]c3[nH]c(-c4ccccc4C)cc3c2=O)CC1`, for which the Ki amounted to 1.19 nM.

`Cc1ccccc1-c1cc2c(=O)n(CCN3CCN(c4ccccc4Cl)CC3)c(=O)[nH]c2[nH]1` yielded an inhibition constant Ki of 2.8 nM.

In turn, `O=c1[nH]c2[nH]c(-c3ccccc3)cc2c(=O)n1CCN1CCN(c2ccccc2Cl)CC1` returned a Ki of 4.71 nM.

On to `COc1ccccc1N1CCN(CCn2c(=O)[nH]c3[nH]c(-c4ccc(Cl)cc4)cc3c2=O)CC1`, for which the Ki came out at 4.08 nM. The Ki values of the last two molecules are within 1.5-fold of each other.

Regarding `COc1ccccc1N1CCN(CCn2c(=O)[nH]c3[nH]c(-c4ccccc4)cc3c2=O)CC1`, the Ki is listed as 1.99 nM.

Consider `COc1ccccc1N1CCN(CCn2c(=O)[nH]c3[nH]c(-c4ccccc4Cl)cc3c2=O)CC1`, for which the Ki was determined as 2.18 nM.

Take `COc1ccccc1-c1cc2c(=O)n(CCN3CCN(c4ccccc4OC)CC3)c(=O)[nH]c2[nH]1`: the Ki stood at 1.63 nM.

With `COc1ccccc1-c1cc2c(=O)n(CCN3CCN(c4ccccc4Cl)CC3)c(=O)[nH]c2[nH]1`, the Ki was found to be 3.32 nM.

A further assay addresses T2, 5-hydroxytryptamine receptor 1A (Homo sapiens, UniProt P08908).
T2 sequence (P08908 whole entry): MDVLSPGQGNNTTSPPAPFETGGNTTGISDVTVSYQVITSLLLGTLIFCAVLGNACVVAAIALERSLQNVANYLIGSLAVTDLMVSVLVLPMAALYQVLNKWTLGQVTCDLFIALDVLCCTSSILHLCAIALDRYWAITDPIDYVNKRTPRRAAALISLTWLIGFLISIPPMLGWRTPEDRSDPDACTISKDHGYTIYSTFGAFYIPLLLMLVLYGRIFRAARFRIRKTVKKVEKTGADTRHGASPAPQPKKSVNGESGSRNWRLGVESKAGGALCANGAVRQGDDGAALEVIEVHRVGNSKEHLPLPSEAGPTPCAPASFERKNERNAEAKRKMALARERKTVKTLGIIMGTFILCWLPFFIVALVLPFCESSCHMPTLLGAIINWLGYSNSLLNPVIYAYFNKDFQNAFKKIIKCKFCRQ
As to the kind of experiment: Binding affinity to 5HT1A.
`COc1ccc(-c2cc3c(=O)n(CCN4CCN(c5ccccc5OC)CC4)c(=O)[nH]c3[nH]2)cc1` had a Ki of 113 nM.

`COc1ccccc1N1CCN(CCn2c(=O)[nH]c3[nH]c(-c4ccc(C)cc4)cc3c2=O)CC1` yielded a Ki of 333 nM. Compared with the last molecule, the Ki is about 2.9-fold higher.

As for `O=c1[nH]c2[nH]c(-c3ccccc3Cl)cc2c(=O)n1CCN1CCN(c2ccccc2Cl)CC1`, the Ki was determined as 64.9 nM.

As to `COc1ccccc1N1CCN(CCn2c(=O)[nH]c3[nH]c(-c4ccccc4C)cc3c2=O)CC1`, the Ki was found to be 295 nM.

In the case of `Cc1ccccc1-c1cc2c(=O)n(CCN3CCN(c4ccccc4Cl)CC3)c(=O)[nH]c2[nH]1`, the affinity corresponds to a Ki of 1450 nM.

`O=c1[nH]c2[nH]c(-c3ccccc3)cc2c(=O)n1CCN1CCN(c2ccccc2Cl)CC1` had a Ki of 1540 nM.

`COc1ccccc1N1CCN(CCn2c(=O)[nH]c3[nH]c(-c4ccc(Cl)cc4)cc3c2=O)CC1` registered a Ki of 401 nM.

Molecule `COc1ccccc1N1CCN(CCn2c(=O)[nH]c3[nH]c(-c4ccccc4)cc3c2=O)CC1` gave a Ki of 122 nM.

`COc1ccccc1N1CCN(CCn2c(=O)[nH]c3[nH]c(-c4ccccc4Cl)cc3c2=O)CC1` came in with a Ki of 19.1 nM.

For `COc1ccccc1-c1cc2c(=O)n(CCN3CCN(c4ccccc4OC)CC3)c(=O)[nH]c2[nH]1`, the inhibitory constant (Ki) came out at 157 nM.

In turn, `COc1ccccc1-c1cc2c(=O)n(CCN3CCN(c4ccccc4Cl)CC3)c(=O)[nH]c2[nH]1` came in with a Ki of 1030 nM.
